pIC50: −log10 of the molar value. Entries after “also recorded” stand apart in the source; their conditions may differ.
What was measured:
[1] = test system: farnesylated substrates (YnF labeling) in EA.hy926 cells; assay type: cell-based, human; settings: for mean in-cell IC50 response (YnF labeling of farnesylated substrates): 10 µM YnF, 1 h inhibitor pre-incubation + 8 h
Summary of the method: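 EA.hy926 endothelial cells labeled with alkyne prenyl probe alongside increasing concentrations of prenyl transferase inhibitor. Lysates were spiked with a heavy SILAC standard, a lysate dual-labeled with 13C615N4-Arg/13C615N2-Lys (R10K8) plus the same probe. Probe-labeled proteins were quantified against this standard by spike-in SILAC chemical proteomics, giving dose-response curves per farnesylated substrate.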

EA.hy926 cells = assay: Cell toxicity observed during cell treatment; assay type: cell-based, human; settings: data not shown
FTase = FTase (Rattus norvegicus, UniProt Q02293+Q04631); settings: read-out: IC50 (weak FTI); cited from earlier work
Sequence of FTase (Q02293 whole entry, one chain of several): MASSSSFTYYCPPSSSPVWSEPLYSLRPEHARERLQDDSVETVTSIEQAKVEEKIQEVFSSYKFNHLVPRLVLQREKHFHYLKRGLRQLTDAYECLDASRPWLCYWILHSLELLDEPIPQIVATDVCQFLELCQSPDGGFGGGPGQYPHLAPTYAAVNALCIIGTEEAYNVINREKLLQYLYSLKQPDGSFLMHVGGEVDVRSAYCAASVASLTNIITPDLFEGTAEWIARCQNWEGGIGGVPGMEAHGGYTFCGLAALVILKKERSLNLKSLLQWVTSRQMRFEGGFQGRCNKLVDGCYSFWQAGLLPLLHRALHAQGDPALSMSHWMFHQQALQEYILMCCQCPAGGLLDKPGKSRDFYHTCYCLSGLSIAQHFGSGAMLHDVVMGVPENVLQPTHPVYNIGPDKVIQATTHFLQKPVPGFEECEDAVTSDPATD

[2] = test system: YnGG labeling of farnesylated substrates in EA.hy926 cells; assay type: cell-based, human
Summary of the method: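 Human EA.hy926 cells given an FTase inhibitor over a range of concentrations and labeled with YnF or YnGG in parallel. Probe incorporation was quantified proteome-wide by spike-in SILAC chemical proteomics. Changes in the YnF/YnGG incorporation ratio were compared with loss of YnF labeling across concentrations. Points are mean of n=3 ± standard deviation.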

SMILES | selectivity at the whole proteome level [1] | mean in-cell IC50 response (YnF labeling of farnesylated substrates) [1] | impact on farnesylation (YnF labeling) ([1]; up to the highest concentration tested (10 µM)) | concentration above which acute cell toxicity was evident (EA.hy926 cells) | pIC50 (FTase) | concentration of maximum increase in YnGG labeling of KRAS ([2]; KRAS) | concentration of maximum increase in YnGG labeling of NRAS ([2]; NRAS) | concentration of maximum increase in YnGG labeling of RRAS2 ([2]; RRAS2)
COC(=O)[C@H](CCSC)NC(=O)c1ccc(NC[C@@H](N)CS)cc1-c1ccccc1 [FTI-277] | excellent selectivity | micromolar |  |  |  |  |  | 
CCCC[C@@H](C)/C=C(C)/C=C(\C)C(=O)NC1=C[C@@](O)(/C=C/C=C/C=C/C(=O)NC2=C(O)CCC2=O)[C@@H]2O[C@@H]2C1=O [Manumycin A] |  |  | no evidence that Manumycin A impacted farnesylation; also recorded: insensitive | > 10 µM | 5.30 |  |  | 
Cn1cncc1[C@@](N)(c1ccc(Cl)cc1)c1ccc2c(c1)c(-c1cccc(Cl)c1)cc(=O)n2C [Tipifarnib] | excellent selectivity | low nanomolar |  |  |  | 10 nM | 5 nM | 1 nM

From paper PMC6544531 (Nature chemistry, 2019)
